Results as given in the EternaBench riboswitch data.

Key:
[1] = system: MS2 coat protein; assay: apparent Kd, MS2 coat protein; higher = weaker binding; RNA-MaP array; theophylline 2 mM where present
In short: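 Stalled E. coli RNA polymerase produced the designs on Illumina sequencing-chip clusters. SNAP-549-labelled MS2 coat protein was added from 0.7 or 1.5 nM, doubling to 3 µM, without and then with constant ligand, in 100 mM Tris-HCl pH 7.5, 80 mM KCl, 4 mM MgCl2, BSA, DTT, yeast tRNA and Tween-20. The apparent Kd is the median of filtered per-cluster fits of green signal normalised to red-channel RNA signal and control-cluster median Fmax.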

[2] = system: MS2 coat protein; assay: apparent Kd, MS2 coat protein; higher = weaker binding; RNA-MaP array
In short: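 Apparent Kd values come from the median of binding-curve fits to single clusters. To obtain them, designed RNAs transcribed on an Illumina sequencing chip from sequenced DNA templates were incubated at room temperature with fluorescently labeled MS2 coat protein at 1.5 nM to 3 μM, with or without input ligand, for 0.8–1.5 h at the lowest and 10–20 min at the highest concentrations. Designs measured on fewer than 10 clusters were excluded.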

[3] = designed as: ON switch for theophylline, no ligand
[4] = ligand present: theophylline, designed as: ON switch for theophylline
[5] = designed as: OFF switch for theophylline, no ligand
[6] = ligand present: theophylline, designed as: OFF switch for theophylline
[7] = designed as: OFF switch for flavin mononucleotide, no ligand
[8] = ligand present: flavin mononucleotide, designed as: OFF switch for flavin mononucleotide
[9] = designed as: ON switch for flavin mononucleotide, no ligand
[10] = ligand present: flavin mononucleotide, designed as: ON switch for flavin mononucleotide

Sequence | apparent Kd [1, 3] | apparent Kd [1, 4] | apparent Kd [1, 5] | apparent Kd [1, 6] | further results
AAACUAACGAGAGGAAACCUCGAGGGUGAUACCAGCACAUAAGGGUGCCCUUGGCAGCACCGACGUACAUGAGGAUCACCCAUGU | 162 nM | 65 nM | – | – | –
AACAUGAGGAUCACCCAUGUAUUGGGUGAUACCAGCCUGAAUAAUGGCCCUUGGCAGCACCACGCUAACUUUAUGUCUGCGAACC | 92.2 nM | 162 nM | – | – | –
AACUGGACCCGUGAUACCAGAGACAUGAGGAUCACCCAUGUACAUGAGGAUCACCCAUGUCUCCCUUGGCAGCACCGCAGGGAGC | – | – | 97.5 nM | 393 nM | –
AAUUUGUCGGGUGAUACCAGCCUCGGCGCGUCUCGCGCUGAACAUGAGGAUCACCCAUGUGGCCCUUGGCAGCACAUGACAAAUC | 670 nM | 38.2 nM | – | – | –
ACAUCCAGGUUAAUCGUGGGCAUGGUCGAUACCAGUAUUUUAAUCUACCCUUGGCAGCGACAUGAGGAUCACCCAUGUGCGAUGA | – | – | 24.6 nM | 36.3 nM | –
ACAUGAGGAUCACCCAUGUCAAGGCACGAUACCAGCUGAUCCCGUGGCCCUUGGCAGCGUCACGUUUGGUCCCGCGGAUGACACG | 89 nM | 95.8 nM | – | – | –
ACAUGAGGAUCACCCAUGUGGCGACUUGAUACCAGACCCGCACUAGUCCCUUGGCAGCAACUACGUGUGGGACACCCAUGUUAAG | – | – | 16.9 nM | 22 nM | –
ACCCUAGCGAUCGCUCGCUAGGGUGCGGAUACCAGCGAGGUCCAUCGCCCUUGGCAGCCGAACAUGAGGAUCACCCAUGUCGGUA | 10.7 nM | 14.3 nM | – | – | –
ACGAACGAUAGUGAUACCAGACGUACAUGAGGAUCACCCAUGUUAUACACAUGGUUUAUUGUCCCUUGGCAGCACGAUAAGUUCG | – | – | 225 nM | 287 nM | –
ACGAACGAUAGUGAUACCAGACGUACAUGAGGAUCACCCAUGUUUUGGGUAAGGUUAAUAGUCCCUUGGCAGCACUUUAAGUUCG | – | – | 58.7 nM | 398 nM | –
ACGUCUCGAAAACUCGUAGUAACAAUAGAUACCAGUAGCGAGAGUUACCCUUGGCAGCUACAUGAGGAUCACCCAUGUACGAGGA | – | – | 17.4 nM | 17.2 nM | –
AGAAUAACACAUGAGGAUCACCCAUGUGAUACCAGCUAGGAAACUAGCCCUUGGCAGCACAUAAUCCUCAUGAAUGUGCUGAAUA | – | – | 70.4 nM | 60.6 nM | –
AGACAUGAGGAUCACCCAUGUAGUAUGGAUACCAGAUCCAGAUUUAUCCCUUGGCAGCUGUGGUACAGUGAUGGAUUGCUCCUAG | – | – | 31 nM | 40.8 nM | –
AGAUUACAUGUUAUAAUACGGUAUACUGAUACCAGUGUUUCUAUUCACCCUUGGCAGCAGCAACAUGAGGAUCACCCAUGUAUUA | 17.1 nM | 16 nM | – | – | –
AGCCUCAUACAUGAGGAUCACCCAUGUGAUACCAGUCAGGAAACUGACCCUUGGCAGCGCAUGAGGAUCACCCAUGCGCGAGGCA | – | – | 59.7 nM | 113 nM | –
AGCGACAUGCAUGAUACCAGCUACAUGAGGAUCACCCAUGUACGUCAGUAAUGACUGUGUAGCCCUUGGCAGCAUAGAGCAUGUC | – | – | 18.3 nM | 48.6 nM | –
AGCGACAUGCGUGAUACCAGCUACAUGAGGAUCACCCAUGUAAGUAGGAAACUACUGUGUAGCCCUUGGCAGCAUAGUGCAUGUC | – | – | 13.5 nM | 41.5 nM | –
AGUACACGAACGGAUACCAGCCGGACAUGAGGAUCACCCAUGUCCUACCUCUGUUCGGUUGGCCCUUGGCAGCCGUUCGUGUACA | 117 nM | 88.3 nM | – | – | –
AGUAUACAUUCUGAUACCAGAGACAUGAGGAUCACCCAUGUCCGAUCGUCCUGCCUCAGACUCCCUUGGCAGCAGGAUAUGUGCU | – | – | 16.2 nM | 27.6 nM | –
AUCGUACCUGAAGAUACCAGCAUGUGAUCAUAACAUGAGGAUCACCCAUGUAAUCAGUGAUGCCCUUGGCAGCUUGAUCGGUACA | 40.8 nM | 19.2 nM | – | – | –
AUCGUACCUGAUGAUACCAGCAUGUGAUCAUAACAUGAGGAUCACCCAUGUAAUCAGUGAUGCCCUUGGCAGCAUAGUCGAUACA | 153 nM | 55.9 nM | – | – | –
AUCGUACCUGAUGAUACCAGCAUGUGCUCGUAACAUGAGGAUCACCCAUGUGAUCAGUAAUGCCCUUGGCAGCAUGAUCGGUACA | 57.9 nM | 14.3 nM | – | – | –
AUGUCGUUGAAUAUAGCGGCUUGGAGUGAUACCAGAAUGAUCUAAUUCCCUUGGCAGCAUUACAUGAGGAUCACCCAUGUUCCAG | 51.1 nM | 39.7 nM | – | – | –
AUUAAAAGUUGUGAUACCAGACGAACAUGAGGAUCACCCAUGUAACUUUUAGGUGUUGUAGUCCCUUGGCAGCACUAUGUAGUUA | 43.6 nM | 38.2 nM | – | – | –
AUUUUCAUGGUCAUAUAUAUAUCUUCAGAUACCAGACUAUAUUAAGUCCCUUGGCAGCUGUUACAUGAGGAUCACCCAUGUUAUA | – | – | 127 nM | 36.2 nM | –
CAAGAAGUAACUGAUACCAGUGUACUGACAUGAGGAUCACCCAUGUUGGGUUUUGUUGUACACCCUUGGCAGCAGAAUCUUCUUG | – | – | 66.8 nM | 90.5 nM | –

Sequence | apparent Kd [1, 3] | apparent Kd [1, 4] | apparent Kd [1, 5] | apparent Kd [1, 6] | further results
CAAUACGUAACUGAUACCAGUGUACUGACAUGAGGAUCACCCAUGUUGGGUUUUGUUGUACACCCUUGGCAGCAGAAUCGUAUUG | – | – | 70.1 nM | 93.7 nM | –
CAGGUGCAGUCAGAUACCAGAUCUGCACAUGAGGAUCACCCAUGUGUAAUGAGUUCAAAGAUCCCUUGGCAGCUGUGUGAUCCGA | 165 nM | 193 nM | – | – | –
CAUACUUUAGUAUGACAUGUGGGCAGUGAUACCAGAUACGAAAGUAUCCCUUGGCAGCACAACAUGAGGAUCACCCAUGUAAUUA | 29.6 nM | 59.2 nM | – | – | –
CCGAACAUGAGGAUCACCCAUGUUAGGGAUACCAGCCCAGACAUGGGCCCUUGGCAGCUCUAUAGCUGACGAAAGUCAGCAUCGG | 58.5 nM | 30.5 nM | – | – | –
CCUGCGUUUCUUUUCUUUCGCAGGAAUGAUACCAGUAGGGAAACCUACCCUUGGCAGCAUGGGUAACAUGAGGAUCACCCAUGUU | 473 nM | 82.2 nM | – | – | –
CCUGCUACGGGAAACCGUAGCAGGAAUGAUACCAGUAGGAAAGACUACCCUUGGCAGCAUGGGAAACAUGAGGAUCACCCAUGUU | 56.3 nM | 56.6 nM | – | – | –
CGAUACGUAACUGAUACCAGUGUACUGACAUGAGGAUCACCCAUGUUGGGUUUUGUUGUACACCCUUGGCAGCAGAAUCGUAUCG | – | – | 67.5 nM | 96.1 nM | –
CUGCUACAUGAGGAUCACCCAUGUGGAGAUACCAGCCUGAACGAUGGCCCUUGGCAGCUCUUAGCUGGUGAUCAUAUAUUUCAGA | – | – | 30.5 nM | 146 nM | –
GAGCUGAUGUAGAAAUUUUAUUUCUGAGAUACCAGUACAGAAAUGUACCCUUGGCAGCUCAGUUUUACAUGAGGAUCACCCAUGU | – | – | 12.2 nM | 15 nM | –
GAUCUGUCGGGUGAUACCAGCCUCGGCACAUCUCGUGCCGAACAUGAGGAUCACCCAUGUGGCCCUUGGCAGCACAUGACAAAUC | 362 nM | 55.1 nM | – | – | –
GCCAGACAUGAGGAUCACCCAUGUAGCGAUACCAGCUCUGUUGUGAGCCCUUGGCAGCGCACUGGCAUCGCGGGUGAUCCUGCAU | 43.4 nM | 164 nM | – | – | –
GCUGUAAGUGCAGAUACCAGCAAGUGAGGUUUCAUAUGACAUGAGGAUCACCCAUGUAUCUGCCCUUGGCAGCUGCACUUACAGC | 21.4 nM | 15.2 nM | – | – | –
GCUGUAAGUGCAGAUACCAGCAGGUGAUAUUUCAUAUGACAUGAGGAUCACCCAUGUAACUGCCCUUGGCAGCUGCACUUACAGC | 373 nM | 40.9 nM | – | – | –
GGUGGAGGCGUGGGACUUGUCUGAACGGAUACCAGCCACAUCACGGGCCCUUGGCAGCUGUACAUGAGGAUCACCCAUGUCGGUC | – | – | 32.3 nM | 93.7 nM | –
UGACACAUGAGGAUCACCCAUGUUGGGUAAUGUUAACGUACAAGAAGGGCAGCCGGCCGGACGUUGCAGGAUAUUGUAGCGCGA | – | – | – | – | apparent Kd [2, 7]: 41.7 nM; apparent Kd [2, 8]: 31.1 nM
UGCCUAUACCAGAAGGGCGUACGGGAAAACAUGAGGAUCACCCAUGUGAGAUCAUCAUCGCUAGCGCAGGAUAUGGAAGUUCGG | – | – | – | – | apparent Kd [2, 7]: 25 nM; apparent Kd [2, 8]: 29.4 nM
UGCGGCGAAGGAUAUUGACCAAAACACAUGAGGAUCACCCAUGUACUCAUAACAUGCUAACAAGAAGGUCGCGUAA | – | – | – | – | apparent Kd [2, 7]: 15.9 nM; apparent Kd [2, 8]: 13.8 nM
UUACAACAUGAGGAUCACCCAUGUUAGGAUAUACGAGGGACAGCGCGGUUAUAUCCCUGUAGAAGGAACACGGG | – | – | – | – | apparent Kd [2, 7]: 39.6 nM; apparent Kd [2, 8]: 47.6 nM
UUAUAUUCUCAAUCGCCAUGUGCUUUAGAUACCAGUCUGAUAAAUGACCCUUGGCAGCUAGAGACAUGAGGAUCACCCAUGUCUU | – | – | – | – | apparent Kd [2, 5]: 10.6 nM; apparent Kd [2, 6]: 29.8 nM
UUCCUGAAAGGAUAUACCUGGCCCGUGAACUGGAUAAAAGCACAUGAGGAUCACCCAUGUAGAAGGUUCGAUUA | – | – | – | – | apparent Kd [2, 7]: 7.14 nM; apparent Kd [2, 8]: 7.02 nM
UUCUCAUCGUACAUGAGGAUCACCCAUGUCUCCCAUUUACCCUAGGAUAUGAAAGACCUUUACUCUCAGAAGGAGGAUGAUGCA | – | – | – | – | apparent Kd [2, 9]: 63.2 nM; apparent Kd [2, 10]: 51.9 nM
UUGGCACGGACGGCCGCCACUCUUUCACAUGAGGAUCACCCAUGUUAUCUAGUCCUCAGCAGAAAGAGGACCGGGUCGGAGUUGG | – | – | – | – | apparent Kd ([2]; designed as: OFF switch for tryptophan, no ligand): 126 nM; apparent Kd ([2]; ligand present: tryptophan, designed as: OFF switch for tryptophan): 122 nM
UUGUACGAAACUGAUACCAGCCAGCAAUGCCACCAAGAGCACAUGAGGAUCACCCAUGUUGGCCCUUGGCAGCAGGACAAUAAGC | – | – | – | – | apparent Kd [2, 5]: 8.63 nM; apparent Kd [2, 6]: 9.47 nM
UUUACGAACGUGGAAAUACAUGAGGAUCACCCAUGUCAAUUGUAGGAUAUCCGGCUCAAAGAAAUGGAGAAGGACAACGACUCC | – | – | – | – | apparent Kd [2, 9]: 13.4 nM; apparent Kd [2, 10]: 12.7 nM
UUUGUAUAGCAGAAGGCGUUAUUAGGAUGGCUACGAGGAUAUGCGGUACUCUAUUAGUACAUGAGGAUCACCCAUGUGUGGGCC | – | – | – | – | apparent Kd [2, 9]: 214 nM; apparent Kd [2, 10]: 145 nM
